pEC50, pIC50: −log10 of the molar value. Activity calls are given as the source filed them. The calls are words filed in the database; no cut-off is given here.
Columns and labels:
[1] = Inhibition of HCV NS5B polymerase; parameters: species or system Hepacivirus hominis
Method in brief: (§1)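 In vitro nucleotide incorporation assay using functionally active recombinant NS5B with a hairpin-like primed RNA substrate. Controls: enzyme without compound (positive) and enzyme with basilen blue (negative). Result reported as IC50.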

[2] = Cytotoxicity against Huh7 cells by MTS assay; assay type: cell-based; details: human, huh-7
Method in brief: (§2)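 MTS metabolic assay run on rapidly dividing and on stationary cells.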

Homo sapiens = organism: Homo sapiens; assay: Inhibition of human mitochondrial DNA polymerase gamma up to 80 uM
Hepatitis C virus [3] = assay: Reduction of viral protein in Huh7 cells containing HCV sub-genomic replicon after 3 days; assay type: functional, organism-based; details: Hepacivirus hominis; Huh-7
Hepatitis C virus [4] = assay: Reduction of viral RNA in Huh7 cells containing HCV sub-genomic replicon after 3 days; assay type: functional, organism-based, Hepacivirus hominis; details: Huh-7, 72 h
[5] = Inhibition of HCV 1a NS5B polymerase; parameters: species or system Hepatitis C virus subtype 1a
Method in brief: (§3)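 In vitro nucleotide incorporation assay using functionally active recombinant NS5B enzyme and a hairpin-like primed RNA substrate. Enzyme without compound served as the positive control, and enzyme with basilen blue dye as the negative control. IC50 values were determined.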

Hepatitis C virus [6] = assay: Inhibition of HCV 1b NS5B polymerase; parameters: species or system Hepatitis C virus subtype 1b; method in brief: as §1
[7] = Inhibition of HCV 3a NS5B polymerase; parameters: species or system Hepatitis C virus subtype 3a; method in brief: as §3
[8] = Inhibition of calf thymus polymerase alpha; parameters: species or system Bos taurus
[9] = Inhibition of helicase; parameters: species or system Homo sapiens
[10] = Inhibition of HIV reverse transcriptase; parameters: species or system Human immunodeficiency virus
DNA polymerase beta = DNA polymerase beta (Homo sapiens, UniProt P06746); assay: Inhibition of human DNA polymerase beta
Vero = assay: Cytotoxicity against Vero cells by MTS assay; assay type: cell-based; details: chlorocebus sabaeus; method in brief: as §2

| SMILES | pIC50 [1] | Activity [2] | further results |
| --- | --- | --- | --- |
| CCCC1(CC(=O)OCC)OCCc2c1[nH]c1c(C)ccc(C#N)c21 (centres undefined) | < 4.52 |  |  |
| CCCC1(CC(=O)O)OCCc2c1[nH]c1cccc(Cl)c21 (centres undefined) | 5.22 |  |  |
| CCC[C@@]1(CC(=O)O)OCCc2c1[nH]c1c(F)ccc(C#N)c21 | 5.28 | > 50 µM |  |
| CCCC1(CC(=O)O)OCCc2c1[nH]c1c(Cl)ccc(Cl)c21 (centres undefined) | 6.57 |  |  |
| CCC[C@]1(CC(=O)O)OCCc2c1[nH]c1c(C)cc(F)c(C#N)c21 | 7.10 | > 50 µM |  |
| CCc1ccc(Cl)c2[nH]c3c(c12)CCOC3(CC)CC(=O)O (centres undefined) | < 4.52 |  |  |
| CCC[C@@]1(CC(=O)O)OCCc2c1[nH]c1c(C)cc(F)c(C#N)c21 | 6.20 | > 50 µM |  |
| CCC[C@]1(CC(=O)O)OCCc2c1[nH]c1c(C)ccc(C#N)c21 | 6.48 |  | Activity (Homo sapiens): inactive; Activity (Hepatitis C virus [3]): Dose-dependent effect; pEC50 (Hepatitis C virus [4]): 5.32; pIC50 [5]: 6.52; pIC50 (Hepatitis C virus [6]): 6.52; pIC50 [7]: 6.52 |
| CCCC1(CC(=O)O)OCCc2c1[nH]c1c(C)ccc(C#N)c21 (centres undefined) | 6.24 |  |  |
| CCCC1(CC(=O)O)OCCc2c1[nH]c1c(C)cc(F)c(C#N)c21 (centres undefined) | 6.92 |  |  |
| CCCC1(CC(=O)O)OCCc2c1[nH]c1c(Cl)ccc(CC)c21 (centres undefined) | 5.52 | Not Active | pIC50 [8]: < 4.00; pIC50 [9]: < 4.12; pIC50 [10]: < 4.00; pIC50 (DNA polymerase beta): < 4.00; Activity (Vero): Not Active |
| CCC[C@@]1(CC(=O)O)OCCc2c1[nH]c1c(Cl)ccc(CC)c21 | < 4.82 | > 50 µM |  |
| CCC[C@]1(CC(=O)O)OCCc2c1[nH]c1c(F)ccc(C#N)c21 | 6.36 | > 50 µM |  |
| CCCC1(CC(=O)O)OCCc2c1[nH]c1c(F)ccc(C#N)c21 (centres undefined) | 6.00 |  |  |
| CCC[C@]1(CC(=O)O)OCCc2c1[nH]c1c(Cl)ccc(Cl)c21 | 7.22 | 33 µM |  |
| CCC[C@@]1(CC(=O)O)OCCc2c1[nH]c1c(Cl)ccc(Cl)c21 | 5.96 | 49 µM |  |
| CCCC1(CC(=O)O)OCCc2c1[nH]c1c(C)ccc(C#N)c21 (single isomer, unassigned) | 5.62 | > 50 µM |  |
| CCC[C@]1(CC(=O)O)OCCc2c1[nH]c1c(Cl)ccc(CC)c21 | 5.70 | > 50 µM |  |

Reference: ChEMBL document CHEMBL1149284, “Discovery of pyrano[3,4-b]indoles as potent and selective HCV NS5B polymerase inhibitors” (J Med Chem, 2004)
